Experiments:
Plasmodium falciparum [1] = test: Resistance index, ratio of IC50 for chloroquine-resistant asexual erythrocytic stage of Plasmodium falciparum Dd2 to IC50 for chloroquine-sensitive asexual erythrocytic stage of Plasmodium falciparum NF54; assay type: functional
Plasmodium falciparum [2] = test: Potency index, ratio of chloroquine IC50 to compound IC50 for chloroquine-resistant asexual erythrocytic stage of Plasmodium falciparum Dd2
Plasmodium falciparum [3] = test: Antiplasmodial activity against chloroquine-resistant asexual erythrocytic stage of Plasmodium falciparum Dd2 assessed as parasite growth inhibition by parasite lactate dehydrogenase assay; assay type: functional, organism-based
Procedure, shortened: (§1)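 Asexual erythrocytic cultures were maintained continuously by a modified Trager–Jensen method. Samples came from 20 mg/mL DMSO stocks and were serially diluted 2-fold in complete medium over 10 concentrations, from 100 µg/mL down to 0.20 µg/mL; some started at 1000 µg/mL. Reference drugs started at 100 ng/mL. Read-out was modified pLDH. IC50 came from full dose-response curves, run in triplicate on two occasions.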

Plasmodium falciparum [4] = test: Antiplasmodial activity against chloroquine-sensitive asexual erythrocytic stage of Plasmodium falciparum NF54 assessed as parasite growth inhibition by parasite lactate dehydrogenase assay; assay type: functional, organism-based; procedure, shortened: as §1

SMILES | Ratio IC50 (Plasmodium falciparum [1]) | Ratio IC50 (Plasmodium falciparum [2]) | IC50 (Plasmodium falciparum [3]) | IC50 (Plasmodium falciparum [4])
Clc1ccc2c(NCc3cn(CCCN4c5ccccc5CCc5ccccc54)nn3)ccnc2c1 | 1.2 | 3 | 74.1 nM | 64.3 nM
Clc1ccc2c(NCc3cn(CCCN(Cc4ccccc4)Cc4ccccc4)nn3)ccnc2c1 | 20 |  | 114 nM | 2240 nM
CN(CCn1cc(CNc2ccnc3cc(Cl)ccc23)nn1)Cc1ccccc1 | 1.4 |  | 151 nM | 216 nM
CN(CCn1cc(CNc2ccnc3cc(Cl)ccc23)nn1)c1ccccc1 | 1.3 |  | 380 nM | 492 nM
C[C@H]1[C@H](OC(=O)CCC(=O)O)O[C@@H]2O[C@@]3(C)CC[C@H]4[C@H](C)CC[C@@H]1[C@@]24OO3 [ARTESUNATE] | 4.6 |  | 24.2 nM | < 5.2 nM
Clc1ccc2c(NCc3cn(CCCN4CCCCC4)nn3)ccnc2c1 | 14 |  | 8.9 nM | 123 nM
Clc1ccc2c(NCc3cn(CCCN4CCOCC4)nn3)ccnc2c1 | 3.3 |  | 77.7 nM | 261 nM
CCN(CC)CCn1cc(CNc2ccnc3cc(Cl)ccc23)nn1 | 5.5 | 3 | 53.5 nM | 9.8 nM
Clc1ccc2c(NCc3cn(CCN4CCOCC4)nn3)ccnc2c1 | 1.4 |  | 1300 nM | 1760 nM
Clc1ccc2c(NCc3cn(CCCN4CCCC4)nn3)ccnc2c1 | 8.1 |  | 18.4 nM | 149 nM
Clc1ccc2c(NCc3cn(CCN4CCCC4)nn3)ccnc2c1 | 4.3 | 3 | 69.3 nM | 16.2 nM
Clc1ccc2c(NCc3cn(CCN(Cc4ccccc4)Cc4ccccc4)nn3)ccnc2c1 | 0.6 | 3 | 78.6 nM | 140 nM
CN(CCCn1cc(CNc2ccnc3cc(Cl)ccc23)nn1)Cc1ccccc1 | 3.4 | 3 | 50.8 nM | 15 nM
Clc1ccc2c(NCc3cn(CCN4CCCCC4)nn3)ccnc2c1 | 5.1 | 3 | 51.6 nM | 10.2 nM
CCN(CC)CCCn1cc(CNc2ccnc3cc(Cl)ccc23)nn1 | 2.7 |  | 1980 nM | 5330 nM
CN(CCCn1cc(CNc2ccnc3cc(Cl)ccc23)nn1)c1ccccc1 | 1.8 |  | 165 nM | 305 nM

From ChEMBL document CHEMBL3596109, “In vitro antiplasmodial activity of triazole-linked chloroquinoline derivatives synthesized from 7-chloro-N-(prop-2-yn-1-yl)quinolin-4-amine” (Bioorg Med Chem, 2015)
